# Data published in ChEMBL document CHEMBL3739255, “Novel Series of Dihydropyridinone P2X7 Receptor Antagonists” (J Med Chem, 2015).
# Tests used:
# P2X purinoceptor 7 [1] = target: T1, P2X purinoceptor 7 (Homo sapiens, UniProt Q99572); experiment: Antagonist activity at human P2X7R expressed in BzATP-stimulated human 1321N1 cells incubated for 20 mins followed by BzATP stimulation measured every 1 sec for 60 secs followed by 3 sec intervals for 4 mins by FLIPR Ca2+ assay in presence of ionomycin; format: cell-based
# T1 sequence (Q99572 whole entry): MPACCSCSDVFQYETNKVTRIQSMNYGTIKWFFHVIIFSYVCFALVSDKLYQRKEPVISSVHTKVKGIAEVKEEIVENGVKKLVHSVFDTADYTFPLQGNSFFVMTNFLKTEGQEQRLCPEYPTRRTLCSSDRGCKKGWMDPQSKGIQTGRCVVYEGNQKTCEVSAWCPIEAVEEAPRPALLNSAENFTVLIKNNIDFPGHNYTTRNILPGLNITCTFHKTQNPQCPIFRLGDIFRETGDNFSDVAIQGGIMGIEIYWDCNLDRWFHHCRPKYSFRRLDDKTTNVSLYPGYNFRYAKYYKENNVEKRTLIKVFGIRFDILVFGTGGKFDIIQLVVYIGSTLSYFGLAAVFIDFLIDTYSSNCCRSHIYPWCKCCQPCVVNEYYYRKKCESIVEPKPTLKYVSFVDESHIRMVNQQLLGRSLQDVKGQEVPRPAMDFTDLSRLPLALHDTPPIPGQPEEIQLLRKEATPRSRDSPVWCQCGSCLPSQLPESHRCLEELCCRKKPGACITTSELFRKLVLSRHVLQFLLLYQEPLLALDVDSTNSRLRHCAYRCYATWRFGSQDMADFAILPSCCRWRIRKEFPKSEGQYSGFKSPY
# Method in brief: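 1321N1 cells stably expressing human P2X7R, stimulated with BzATP; calcium flux read on FLIPR. IC50 is the mean of n ≥ 2 runs, each including a positive control.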
# [2] = Intrinsic clearance in human liver microsomes assessed per mg of protein at 1 uM after 1 hr by LC/MS/MS analysis; format: ADME; settings: read-out: CLH
# [3] = Intrinsic clearance in rat liver microsomes assessed per mg of protein at 1 uM after 1 hr by LC/MS/MS analysis; format: ADME; settings: read-out: CLH
# [4] = Drug degradation in human plasma at 10 uM after 4 hrs by LC/MS/MS analysis; format: ADME, cell-free; settings: read-out: Drug degradation
# P2X purinoceptor 7 [5] = target: T1, P2X purinoceptor 7; experiment: Antagonist activity at P2X7R in human whole blood assessed as inhibition of LPS-induced IL-1beta production incubated for 30 mins followed by ATP addition for 30 mins by ELISA assay; format: tissue-based
# Salmonella typhimurium = experiment: Genotoxicity in Salmonella typhimurium by Ames test; format: toxicity, organism-based; settings: salmonella enterica subsp. enterica serovar typhimurium
# Liver microsome [6] = experiment: Retention time of the compound in human liver microsomes at 20 uM by LC/UV chromatogram analysis; format: ADME
# Liver microsome [7] = experiment: Retention time of the compound in rat liver microsomes at 20 uM by LC/UV chromatogram analysis; format: ADME
# Liver microsome [8] = experiment: Metabolic stability in human liver microsomes assessed as GSH adduct formation at 20 uM preincubated for 5 mins followed by NADPH addition measured after 60 mins by LC/MS/MS analysis; format: ADME; settings: 1 h
# Method in brief: (§1)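 Liver microsomes (human or rat) incubated with compound and glutathione. The GSH adduct is quantified by UV chromatography as % relative peak area versus the summed areas of GSH adduct, other metabolites and parent compound.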
# Liver microsome [9] = experiment: Metabolic stability in rat liver microsomes assessed as GSH adduct formation at 20 uM preincubated for 5 mins followed by NADPH addition measured after 60 mins by LC/MS/MS analysis; format: ADME; settings: 1 h; method in brief: as §1
# [10] = Solubility of compound by lyophilization solubility assay; format: physicochemical
# Liver microsome [11] = experiment: Drug metabolism in human liver microsomes assessed as GSH adduct UV peak area at 20 uM preincubated for 5 mins followed by NADPH addition measured after 60 mins by LC/MS/MS analysis relative to total area of GSH adduct, other metabolites, parent compound; format: ADME; settings: 1 h
# Liver microsome [12] = experiment: Drug metabolism in rat liver microsomes assessed as GSH adduct UV peak area at 20 uM preincubated for 5 mins followed by NADPH addition measured after 60 mins by LC/MS/MS analysis relative to total area of GSH adduct, other metabolites, parent compound; format: ADME; settings: 1 h
# [13] = Oral bioavailability in rat at 2 mg/kg administered as single dose; format: ADME, organism-based; settings: in vivo
# Method in brief: (§2)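 Rats given a single dose, iv 0.5 mg/kg or po 2 mg/kg, with n ≥ 2 per time point. Bioavailability is derived from the po and iv exposures. Vdss is reported in L/kg.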
# Rattus norvegicus = experiment: Dose normalized AUC in rat at 2 mg/kg, po administered as single dose; format: ADME, organism-based; settings: in vivo
# Method in brief: (§3)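 Single-dose rat PK: iv at 0.5 mg/kg and po at 2 mg/kg. n ≥ 2 animals per time point. Oral AUC normalized to dose; clearance, Vdss and half-life taken from the iv arm.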
# [14] = Clearance in rat at 0.5 mg/kg, iv administered as single dose; format: ADME, organism-based; settings: in vivo; method in brief: as §3
# [15] = Volume of distribution at steady state in rat at 2 mg/kg, po and 0.5 mg/kg, iv administered as single dose; format: ADME, organism-based; settings: in vivo, read-out: Vdss; method in brief: as §2
# [16] = Half life in rat at 0.5 mg/kg, iv administered as single dose; format: ADME, organism-based; settings: in vivo; method in brief: as §3
# Cytochrome P450 2C9 = Cytochrome P450 2C9 (Homo sapiens, UniProt P11712); experiment: Inhibition of human CYP2C9 by fluorescence assay; format: ADME
# Sequence of Cytochrome P450 2C9 (P11712 whole entry): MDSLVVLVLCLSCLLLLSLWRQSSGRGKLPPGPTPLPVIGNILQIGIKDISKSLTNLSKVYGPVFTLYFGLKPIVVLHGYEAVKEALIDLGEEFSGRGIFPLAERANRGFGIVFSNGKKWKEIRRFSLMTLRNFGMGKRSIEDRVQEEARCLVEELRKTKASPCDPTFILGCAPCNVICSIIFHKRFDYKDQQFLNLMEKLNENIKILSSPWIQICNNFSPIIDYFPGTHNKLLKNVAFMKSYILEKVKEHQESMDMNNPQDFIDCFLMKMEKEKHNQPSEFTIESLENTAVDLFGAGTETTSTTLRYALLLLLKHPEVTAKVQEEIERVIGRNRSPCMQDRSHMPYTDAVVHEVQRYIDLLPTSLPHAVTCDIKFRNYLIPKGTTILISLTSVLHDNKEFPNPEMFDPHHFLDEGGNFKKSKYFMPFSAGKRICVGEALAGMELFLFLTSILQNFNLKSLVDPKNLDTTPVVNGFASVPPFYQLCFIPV
# Method in brief: (§4)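 IC50 values for CYP3A4, CYP2D6 and CYP2C9 from a fluorescence-based inhibition assay; average of n ≥ 2.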
# Cytochrome P450 2D6 = Cytochrome P450 2D6 (Homo sapiens, UniProt P10635); experiment: Inhibition of human CYP2D6 by fluorescence assay; format: ADME; method in brief: as §4
# Sequence of Cytochrome P450 2D6 (P10635 whole entry): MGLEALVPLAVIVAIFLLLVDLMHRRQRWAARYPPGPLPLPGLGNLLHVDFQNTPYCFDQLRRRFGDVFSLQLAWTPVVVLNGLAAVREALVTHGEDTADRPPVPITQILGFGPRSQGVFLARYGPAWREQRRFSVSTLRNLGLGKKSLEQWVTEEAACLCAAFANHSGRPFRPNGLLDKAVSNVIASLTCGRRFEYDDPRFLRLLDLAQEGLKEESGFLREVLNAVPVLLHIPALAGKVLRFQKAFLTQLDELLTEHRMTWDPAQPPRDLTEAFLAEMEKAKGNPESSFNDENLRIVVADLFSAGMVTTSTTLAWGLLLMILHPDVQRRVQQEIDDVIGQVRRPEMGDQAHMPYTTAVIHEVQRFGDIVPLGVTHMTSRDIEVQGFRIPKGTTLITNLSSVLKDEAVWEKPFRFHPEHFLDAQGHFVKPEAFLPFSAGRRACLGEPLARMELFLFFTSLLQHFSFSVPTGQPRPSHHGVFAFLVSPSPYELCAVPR
# Cytochrome P450 3A4 = Cytochrome P450 3A4 (Homo sapiens, UniProt P08684); experiment: Inhibition of human CYP3A4 by fluorescence assay; format: ADME; method in brief: as §4
# Sequence of Cytochrome P450 3A4 (P08684 whole entry): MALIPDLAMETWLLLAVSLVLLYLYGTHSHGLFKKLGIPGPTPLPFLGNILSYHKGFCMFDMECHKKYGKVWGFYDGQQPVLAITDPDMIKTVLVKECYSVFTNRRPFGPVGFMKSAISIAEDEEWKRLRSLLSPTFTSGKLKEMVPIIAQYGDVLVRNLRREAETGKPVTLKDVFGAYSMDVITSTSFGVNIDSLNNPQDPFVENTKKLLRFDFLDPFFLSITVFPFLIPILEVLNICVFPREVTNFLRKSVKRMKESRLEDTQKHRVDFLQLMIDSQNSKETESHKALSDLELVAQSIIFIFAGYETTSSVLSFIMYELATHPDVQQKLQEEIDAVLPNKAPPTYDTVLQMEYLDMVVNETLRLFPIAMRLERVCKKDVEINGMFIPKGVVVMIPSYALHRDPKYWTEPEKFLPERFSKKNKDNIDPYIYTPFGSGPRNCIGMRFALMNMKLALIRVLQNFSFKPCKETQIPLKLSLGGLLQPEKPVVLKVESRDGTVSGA
# [17] = Drug level in solid phase treated with (4S)-N-[4-Chloro-5-(2-hydroxyethoxy)-2-methyl-phenyl]-4-(4-fluorophenyl)-2-oxo-3,4-dihydro-1H-pyridine-5-carboxamide after 1 month; format: physicochemical; settings: 730.5 h
Compound,IC50 (P2X purinoceptor 7 [1]) [nM],IC50 (P2X purinoceptor 7 [5]) [nM],Activity (Salmonella typhimurium),other results
COc1cc(Br)c(NC(=O)N2C=CC(=O)CC2c2ccccc2)cc1OC (racemic),39,,,microsomal CLint at 1 µM [2]: 22 µL/min/mg; microsomal CLint at 1 µM [3]: 78 µL/min/mg
Cc1ccc(-c2ccnn(C)c2=O)cc1NC(=O)C1=CN(C)C(=O)C[C@H]1c1ccc(F)cc1,,6,Toxic,
COc1cc(Br)c(NC(=O)C2=CNC(=O)C[C@H]2c2cccc(F)c2)cc1OC,9,107,,
COc1cc(Br)c(NC(=O)N2C=CC(=O)C[C@H]2c2ccc(F)cc2)cc1OC,9,,,Retention_time (Liver microsome [6]): 16.58 min; Retention_time (Liver microsome [7]): 16.58 min
O=C1C=CN(C(=O)Nc2ccc3ncccc3c2Br)[C@H](c2ccc(F)cc2)C1,,,,Stability (Liver microsome [8]): Stable; Stability (Liver microsome [9]): Stable
COC[C@H](O)Cn1c(=O)cnn(-c2ccc(C)c(NC(=O)C3=CN(C)C(=O)C[C@H]3c3ccc(F)cc3)c2)c1=O,30,17,Non-toxic,solubility [10]: 1020 µg/mL; Stability (Liver microsome [11]): Stable; Stability (Liver microsome [12]): Stable; bioavailability [13]: 20%; AUC (Rattus norvegicus): 279 ng·h/mL; clearance [14]: 23 mL/min/kg; Vd [15]: 1.2 L/kg; half-life [16]: 240 min; IC50 (Cytochrome P450 2C9): > 50 µM; IC50 (Cytochrome P450 2D6): > 50 µM; IC50 (Cytochrome P450 3A4): > 50 µM
CN1C=C(C(=O)Nc2cc(-c3ccn[nH]c3=O)ccc2F)[C@H](c2ccc(F)cc2)CC1=O,26,27,Non-toxic,
Cc1cc(F)c(-c2ccnn(C)c2=O)cc1NC(=O)C1=CN(C)C(=O)C[C@H]1c1ccc(F)cc1,8,13,Non-toxic,solubility [10]: 322 µg/mL; Stability (Liver microsome [11]): Stable; bioavailability [13]: 64%; AUC (Rattus norvegicus): 1121 ng·h/mL; clearance [14]: 17 mL/min/kg; Vd [15]: 1 L/kg; half-life [16]: 60 min; IC50 (Cytochrome P450 2C9): > 32 µM; IC50 (Cytochrome P450 2D6): > 32 µM; IC50 (Cytochrome P450 3A4): > 32 µM
COc1cc(NC(=O)N2C=CC(=O)C[C@H]2c2ccc(F)cc2)c(Br)c(SC[C@H](NC(=O)CC[C@H](N)C(=O)O)C(=O)NCC(=O)O)c1O,,,,Retention_time (Liver microsome [6]): 10.74 min; Retention_time (Liver microsome [7]): 10.74 min
COc1cc(NC(=O)N2C=CC(=O)C[C@H]2c2ccc(F)cc2)c(Br)cc1F,32,,,
Cc1ccc(-n2ccccc2=O)cc1NC(=O)C1=CN(C)C(=O)N[C@H]1c1ccc(F)cc1,22,21,Non-toxic,
Cc1cc(Cl)c(OCCO)cc1N,,,Toxic,Drug metabolism [17]: metabolite_detected
Cc1ccc(-c2ccn[nH]c2=O)cc1NC(=O)C1=CN(C)C(=O)C[C@H]1c1ccc(F)cc1,,20,Toxic,
Cc1ccc(-n2ncccc2=O)cc1NC(=O)C1=CN(C)C(=O)C[C@H]1c1ccc(F)cc1,,33,Non-toxic,
COc1cc(C)c(C)c(NC(=O)C2=CNC(=O)C[C@H]2c2ccc(F)cc2)c1,9,,,

# Further lines, with some results ahead:
IC50 (P2X purinoceptor 7 [1]) [nM],IC50 (P2X purinoceptor 7 [5]) [nM],Compound,Activity (Salmonella typhimurium),other results
9,,Cc1cc(Cl)c(OCCO)cc1NC(=O)N1C=CC(=O)C[C@H]1c1ccc(F)cc1,,"metabolised at 4 h, 10 µM [4]: 50%"
12,,COc1cc(C)c(NC(=O)N2C=CC(=O)C[C@H]2c2ccc(F)cc2)cc1OC,,microsomal CLint at 1 µM [2]: 8.2 µL/min/mg; microsomal CLint at 1 µM [3]: 25 µL/min/mg
92,,COc1cc(Br)c(CC(=O)N2C=CC(=O)CC2c2ccccc2)cc1OC (racemic),,microsomal CLint at 1 µM [2]: 153 µL/min/mg; microsomal CLint at 1 µM [3]: 490 µL/min/mg
104,,COc1cc(I)c(CC(=O)N2C=CC(=O)CC2c2ccccc2)cc1OC (racemic),,microsomal CLint at 1 µM [2]: 168 µL/min/mg; microsomal CLint at 1 µM [3]: 548 µL/min/mg
40,,O=C1C=CN(C(=O)Nc2cc(OCCO)c(Cl)cc2Br)[C@H](c2ccc(F)cc2)C1,,
23,47,Cc1cc2cnn(CCO)c2cc1NC(=O)C1=CNC(=O)C[C@H]1c1ccc(F)cc1,,
,17,Cc1ccc(-c2ccnn(CCO)c2=O)cc1NC(=O)C1=CN(C)C(=O)C[C@H]1c1ccc(F)cc1,Non-toxic,
33,,COc1cc(NC(=O)N2C=CC(=O)C[C@H]2c2ccccc2)c(Br)cc1Cl,,
3800,,COc1cc(I)c(CC(=O)N2C=CC(=O)C[C@@H]2c2ccccc2)cc1OC,,
37,,COc1cc(NC(=O)N2C=CC(=O)C[C@H]2c2ccc(F)cc2)c(Br)cc1Cl,,
> 10000,,COc1cc(NC(=O)N2C=CC(=O)C[C@@H]2c2ccccc2)c(Br)cc1Cl,,
38,,COc1cc(I)c(CC(=O)N2C=CC(=O)C[C@H]2c2ccccc2)cc1OC,,
